Calls of active or inactive are those of the source. The rule behind the calls is not given here.
Key:
RPMI-8226 = test: Anticancer activity against human RPMI-8226 cells assessed as cell growth inhibition incubated for 48 hrs by sulforhodamine B assay; type: functional
Method in brief: (§1)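 NCI DTP 60-cell-line screen run at National Cancer Institute. Cells grown in RPMI 1640 with 5% fetal bovine serum and 2 mM L-glutamine, seeded at 5,000–40,000 cells/well depending on doubling time. Single-dose screen at 10 µM gives growth percentage; dose-response series gives GI50.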

KM12 [1] = test: Anticancer activity against human KM12 cells assessed as cell growth inhibition incubated for 48 hrs by sulforhodamine B assay; type: functional
Method in brief: (§2)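 NCI-60 screen: cell lines grown in RPMI 1640 with 5% FBS and 2 mM L-glutamine, plated in 96-well plates at 5,000–40,000 cells/well depending on doubling time. Each line has one single-dose arm at 10 µM and one dose-response arm giving GI50.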

SNB-75 = test: Anticancer activity against human SNB-75 cells assessed as cell growth inhibition at 10 uM incubated for 48 hrs by sulforhodamine B assay; type: functional; details: read-out: GI
786-0 [2] = test: Anticancer activity against human 786-0 cells assessed inhibition of cell growth after 48 hrs by CellTiter-Glo luminescent assay; type: functional, cell-based; details: 786-0, 48 h
Method in brief: (§3)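 Renal lines grown in RPMI 1640 with 5% FBS and 2 mM L-glutamine, plated at 5,000–10,000 cells/well in 384-well plates and held 2–3 h at 37 °C, 5% CO2. Compounds were made as 20 mM DMSO stocks, given as ten 2-fold serial dilutions diluted 1:100 into cells, and incubated 48 h. Read-out was CellTiter-Glo luminescence after 10 min at room temperature.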

MOLT-4 = test: Anticancer activity against human MOLT-4 cells assessed as cell growth inhibition at 10 uM incubated for 48 hrs by sulforhodamine B assay; type: functional; details: read-out: GI; method in brief: as §1
T47D = test: Anticancer activity against human T47D cells assessed as cell growth inhibition at 10 uM incubated for 48 hrs by sulforhodamine B assay; type: functional; details: read-out: GI
SF-268 = test: Anticancer activity against human SF-268 cells assessed as cell growth inhibition incubated for 48 hrs by sulforhodamine B assay; type: functional; method in brief: as §1
HCC 2998 [3] = test: Anticancer activity against human HCC 2998 cells assessed as cell growth inhibition incubated for 48 hrs by sulforhodamine B assay; type: functional; method in brief: as §2
IGROV-1 = test: Anticancer activity against human IGROV-1 cells assessed as cell growth inhibition at 10 uM incubated for 48 hrs by sulforhodamine B assay; type: functional; details: read-out: GI; method in brief: as §2
HCC 2998 [4] = test: Anticancer activity against human HCC 2998 cells assessed as cell growth inhibition at 10 uM incubated for 48 hrs by sulforhodamine B assay; type: functional; details: read-out: GI; method in brief: as §2
SNB-19 = test: Anticancer activity against human SNB-19 cells assessed as cell growth inhibition at 10 uM incubated for 48 hrs by sulforhodamine B assay; type: functional; details: read-out: GI
ACHN = test: Anticancer activity against human ACHN cells assessed inhibition of cell growth after 48 hrs by CellTiter-Glo luminescent assay; type: functional, cell-based; method in brief: as §3
TK-10 [5] = test: Anticancer activity against human TK-10 cells assessed as cell growth inhibition at 10 uM incubated for 48 hrs by sulforhodamine B assay; type: functional; details: read-out: GI
786-0 [6] = test: Anticancer activity against human 786-0 cells assessed as cell growth inhibition at 10 uM incubated for 48 hrs by sulforhodamine B assay; type: functional; details: read-out: GI; method in brief: as §2
HL-60 [7] = test: Anticancer activity against human HL-60 cells assessed as cell growth inhibition incubated for 48 hrs by sulforhodamine B assay; type: functional; method in brief: as §2
M14 [8] = test: Anticancer activity against human M14 cells assessed as cell growth inhibition at 10 uM incubated for 48 hrs by sulforhodamine B assay; type: functional; details: read-out: GI; method in brief: as §2
HCT-116 = test: Anticancer activity against human HCT-116 cells assessed as cell growth inhibition incubated for 48 hrs by sulforhodamine B assay; type: functional; method in brief: as §2
TK-10 [9] = test: Anticancer activity against human TK-10 cells assessed as cell growth inhibition incubated for 48 hrs by sulforhodamine B assay; type: functional
UACC-62 = test: Anticancer activity against human UACC-62 cells assessed as cell growth inhibition incubated for 48 hrs by sulforhodamine B assay; type: functional
KM12 [10] = test: Anticancer activity against human KM12 cells assessed as cell growth inhibition at 10 uM incubated for 48 hrs by sulforhodamine B assay; type: functional; details: read-out: GI; method in brief: as §2
LOX IMVI [11] = test: Anticancer activity against human LOX IMVI cells assessed as cell growth inhibition incubated for 48 hrs by sulforhodamine B assay; type: functional; method in brief: as §2
M14 [12] = test: Anticancer activity against human M14 cells assessed as cell growth inhibition incubated for 48 hrs by sulforhodamine B assay; type: functional; method in brief: as §2
NCI-H460 = test: Anticancer activity against human NCI-H460 cells assessed as cell growth inhibition incubated for 48 hrs by sulforhodamine B assay; type: functional; method in brief: as §1
SK-MEL-5 = test: Anticancer activity against human SK-MEL-5 cells assessed as cell growth inhibition at 10 uM incubated for 48 hrs by sulforhodamine B assay; type: functional; details: read-out: GI; method in brief: as §1
OVCAR-8 = test: Anticancer activity against human OVCAR-8 cells assessed as cell growth inhibition incubated for 48 hrs by sulforhodamine B assay; type: functional; method in brief: as §1
SR = test: Anticancer activity against human SR cells assessed as cell growth inhibition at 10 uM incubated for 48 hrs by sulforhodamine B assay; type: functional; details: read-out: GI
MDA-MB-468 = test: Anticancer activity against human MDA-MB-468 cells assessed as cell growth inhibition incubated for 48 hrs by sulforhodamine B assay; type: functional; method in brief: as §1
DNA = test: Potentiation of H2O2 induced [32P]-labeled 49-mer oligonucleotide duplex DNA 25 (unknown origin) interstrand cross-linking at pH 8 in phosphate buffer solution assessed as rate constant and measured for 24 hrs by PAGE analysis; type: functional
MCF7 = test: Anticancer activity against human MCF7 cells assessed as cell growth inhibition incubated for 48 hrs by sulforhodamine B assay; type: functional; method in brief: as §1
HL-60 [13] = test: Anticancer activity against human HL-60 cells assessed as cell growth inhibition at 10 uM incubated for 48 hrs by sulforhodamine B assay; type: functional; details: read-out: GI; method in brief: as §2
LOX IMVI [14] = test: Anticancer activity against human LOX IMVI cells assessed as cell growth inhibition at 10 uM incubated for 48 hrs by sulforhodamine B assay; type: functional; details: read-out: GI; method in brief: as §2
CAKI-1 = test: Anticancer activity against human CAKI-1 cells assessed as cell growth inhibition incubated for 48 hrs by sulforhodamine B assay; type: functional; method in brief: as §2
NCI/ADR-RES = test: Anticancer activity against human NCI/ADR-RES cells assessed as cell growth inhibition incubated for 48 hrs by sulforhodamine B assay; type: functional; method in brief: as §1
CLL cell = test: Induction of DNA damage in chronic lymphocytic leukemia patient lymphocytes assessed as apoptosis rate at 10 uM after 24 hrs by annexin/PI staining based flow cytometry; type: functional; details: Homo sapiens
A549 = test: Anticancer activity against human A549 cells assessed as cell growth inhibition incubated for 48 hrs by sulforhodamine B assay; type: functional; method in brief: as §2
SN12C = test: Anticancer activity against human SN12C cells assessed inhibition of cell growth after 48 hrs by CellTiter-Glo luminescent assay; type: functional, cell-based
Method in brief: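 Renal lines grown in RPMI 1640 with 5% FBS and 2 mM L-glutamine, seeded into 384-well plates at 5,000–10,000 cells/well, held 2–3 h at 37 °C, 5% CO2. DMSO stocks (20 mM) serially halved ten times and added at 1:100. Cells exposed 48 h at 37 °C; CellTiter-Glo added, 10 min at room temperature, luminescence read.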

**Q.** What does the source list for `COc1cc(CBr)c(B2OC(C)(C)C(C)(C)O2)c(CBr)c1`?
**A.** GI50 (RPMI-8226): 2000 nM; GI50 (KM12 [1]): 2000 nM; inhibition of growth at 10 µM (SNB-75): < 50%; IC50 (786-0 [2]): 10800 nM; inhibition of growth at 10 µM (MOLT-4): < 50%; inhibition of growth at 10 µM (T47D): < 50%; GI50 (SF-268): 2000 nM; GI50 (HCC 2998 [3]): 2000 nM; inhibition of growth at 10 µM (IGROV-1): < 50%; inhibition of growth at 10 µM (HCC 2998 [4]): < 50%; inhibition of growth at 10 µM (SNB-19): < 50%; IC50 (ACHN): 20000 nM; inhibition of growth at 10 µM (TK-10 [5]): < 50%; inhibition of growth at 10 µM (786-0 [6]): < 50%; GI50 (HL-60 [7]): 2000 nM; inhibition of growth at 10 µM (M14 [8]): < 50%; GI50 (HCT-116): 2000 nM; GI50 (TK-10 [9]): 2000 nM; GI50 (UACC-62): 2000 nM; inhibition of growth at 10 µM (KM12 [10]): < 50%; GI50 (LOX IMVI [11]): 2000 nM; GI50 (M14 [12]): 2000 nM; GI50 (NCI-H460): 2000 nM; inhibition of growth at 10 µM (SK-MEL-5): < 50%; GI50 (OVCAR-8): 2000 nM; inhibition of growth at 10 µM (SR): < 50%; GI50 (MDA-MB-468): 2000 nM; Ka (DNA): 0.000237 s⁻¹; GI50 (MCF7): 2000 nM; inhibition of growth at 10 µM (HL-60 [13]): < 50%; inhibition of growth at 10 µM (LOX IMVI [14]): < 50%; GI50 (CAKI-1): 2000 nM; GI50 (NCI/ADR-RES): 2000 nM; Activity (CLL cell): Active; GI50 (A549): 2000 nM; IC50 (SN12C): 18600 nM

From ChEMBL document CHEMBL5260806, “Hydrogen peroxide activated quinone methide precursors with enhanced DNA cross-linking capability and cytotoxicity towards cancer cells” (Eur J Med Chem, 2017)
